Compounds with a hit are over-represented: about 4.6% of the library has one in this group of screens.
OX1R antag-1: blocks the human orexin 1 receptor; 330,000 compounds, 1.8% hits; AID 485270; inhibition, % at 6.6 µM; O43613; OX1R-expressing cells, FRET antagonist read-out; in the data active = inhibition mostly above about 38%, no sharp cut-off; inactive = mostly below about 40%
GPR7 antag: antagonists of human GPR7 (neuropeptides B/W receptor 1); GPR7-expressing cells, fluorescence antagonist assay; inhibition, % at 4.4 µM; 290,000 compounds, 1.1% hits; P48145; in the data active = inhibition above about 16%, passing the limit was not always enough;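 also: cells stimulated with the agonist NPW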
Target sequence (P48145 whole entry, looked up): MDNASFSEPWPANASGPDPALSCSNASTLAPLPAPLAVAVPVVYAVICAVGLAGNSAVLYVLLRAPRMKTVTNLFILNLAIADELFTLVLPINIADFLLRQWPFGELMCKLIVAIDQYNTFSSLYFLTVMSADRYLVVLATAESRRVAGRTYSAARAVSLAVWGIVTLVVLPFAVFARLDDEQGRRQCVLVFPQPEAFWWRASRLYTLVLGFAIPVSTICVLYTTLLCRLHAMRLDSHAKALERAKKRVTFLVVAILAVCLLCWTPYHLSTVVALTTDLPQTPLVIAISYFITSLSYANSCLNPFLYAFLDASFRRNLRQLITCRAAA
OX1R antag-2: human HCRTR1 antagonism; inhibition, % at 5 µM; CHO/OX1R cells, Fluo-8 calcium fluorescence, orexin A; 330,000 compounds, 0.43% hits; AID 434989; O43613;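 active = inhibition above its plate's threshold, mean inhibition of all tested compounds on the plate plus 3 SD, cut at about 37% in these data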
TAAR1 agonist: agonists of human TAAR1 | 360,000 compounds, 0.99% hits | activation, % at 3 µM | CHO RD-HGA16 TAAR1, Fluo-8 calcium fluorescence; vehicle wells 0%, saturating PEA agonist 100% | Q96RJ0 | AID 624467;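 active = activation above the mean activation of all test compounds in the run plus 3 SD, cut at about 38% in these data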
Target sequence (Q96RJ0 whole entry, looked up): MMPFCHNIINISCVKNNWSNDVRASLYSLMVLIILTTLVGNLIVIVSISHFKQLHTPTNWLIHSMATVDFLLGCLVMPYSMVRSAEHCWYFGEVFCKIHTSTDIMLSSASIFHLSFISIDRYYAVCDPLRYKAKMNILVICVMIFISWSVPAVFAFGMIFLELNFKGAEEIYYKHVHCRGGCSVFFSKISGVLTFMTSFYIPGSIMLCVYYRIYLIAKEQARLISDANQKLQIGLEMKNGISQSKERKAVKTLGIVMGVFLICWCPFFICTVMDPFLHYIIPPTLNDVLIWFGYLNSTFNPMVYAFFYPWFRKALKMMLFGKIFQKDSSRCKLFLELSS
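Benchmarks: low control DMSO, high control PEA (EC100); System: CHO RD-HGA16 cells carrying human TAAR1 plus Gα16; Detection: Fluo-8 fluorescence, 5 s baseline then 140 s kinetic read; Schedule: 17-24 h plating, Fluo-8 75 min 37 °C, 30 min RT; Read-out basis: % activation from peak over basal fluorescence ratio, DMSO-to-PEA scaled.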
TAAR1 antag: human TAAR1 antagonism. 360,000 compounds, 1.5% hits. AID 624466. Q96RJ0. inhibition, % at 3 µM. CHO RD-HGA16 TAAR1, Fluo-8 calcium fluorescence, antagonist;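 active = inhibition above a per-plate cutoff, the mean inhibition of test compounds on that plate plus 3 SD, cut at about 49% in these data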
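Test system – hTAAR1-expressing CHO RD-HGA16 cells, Gα16-coupled · Also added – β-PEA at EC80 concentration, post-compound challenge · Compound – 3 µM, single point · Incubation – dye loading 75 min at 37 °C, then 30 min room temperature · Measured by – Fluo-8 intracellular calcium dye fluorescence, real-time kinetic reads · Benchmarks – vehicle and agonist controls · Replicates – singlicate, one well per test compound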
CHO parental Ca: counter-screen for OX1R antagonists: effect in parental CHO cells | parental CHO-K1, ATP-induced calcium, Fluo-8 fluorescence | inhibition, % at 5.6 µM | 330,000 compounds, 0.63% hits | AID 463079;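 active = inhibition above that plate's mean sample inhibition plus 3 SD, cut at about 26% in these data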
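test system = CHO parental line | reagent = ATP stimulus | measured by = intracellular calcium via Fluo-8 no-wash fluorescent dye | control set = ATP and no-ATP DMSO wells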
TAAR1 ag conf: human TAAR1 agonism, confirmed; shares compounds with TAAR1 agonist; CHO RD-HGA16 TAAR1, Fluo-8 calcium fluorescence; scaled: DMSO 0%, maximal phenethylamine 100%; activation, % at 3 µM; 2,400 compounds, 82% hits; AID 651783;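 active = activation above a cutoff set at the run's mean compound activation plus 3 SD, cut at about 39% in these data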
Ga16 nonsel ag: nonselective agonist in parental cells, TAAR1 agonist counter-screen. AID 651787. activation, % at 3 µM. 2,400 compounds, 50% hits. shares compounds with TAAR1 agonist. CHO-Ga16 parental, Fluo-8 calcium fluorescence; normalized to maximal ATP response, DMSO zero;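 active = activation above the run cutoff, the mean activation over all tested wells plus 3 SD, cut at about 12% in these data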
TAAR1 desens: counter-screen for human TAAR1 agonists: agonists that desensitize TAAR1. 2,400 compounds, 46% hits. shares compounds with TAAR1 agonist. CHO RD-HGA16 hTAAR1, Fluo-8 calcium, beta-PEA response inhibition. inhibition, % at 3 µM;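 active = inhibition above the run cutoff, the mean inhibition of all test compounds plus 3 SD, cut at about 49% in these data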;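 also: beta-PEA stimulus applied at its EC80; loss of beta-PEA calcium signal after compound pretreatment read as receptor desensitization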
Ga16 antag count: nonselective Ga16 antagonist in TAAR1 agonist counter-screen; AID 651952; shares compounds with TAAR1 agonist; CHO-Ga16 ATP-induced calcium, Fluo-8 fluorescence; inhibition, % at 3 µM; 2,400 compounds, 39% hits;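 active = inhibition above the plate's mean compound inhibition plus 3 SD, computed per plate, cut at about 22% in these data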
Each line names hits and unclear results; the compound was inactive in the other large screens (follow-up assays come after a bar, where shown).

C[C@@H]1CN([C@H](C)CO)S(=O)(=O)c2ccc(C#Cc3ccccc3)cc2O[C@H]1CN(C)C(=O)Nc1ccc2c(c1)OCO2	none (no result: OX1R antag-1, GPR7 antag, OX1R antag-2, CHO parental Ca)
CCN(Cc1ccncc1)Cc1c(O)ccc2ccccc12	TAAR1 agonist 53.2 (no result: OX1R antag-1, OX1R antag-2, CHO parental Ca) | TAAR1 ag conf 54.6 | Ga16 nonsel ag inactive | TAAR1 desens inactive | Ga16 antag count inactive
C#CCNC(=O)C[C@@H]1C[C@@]2(C(=O)OC)CCCCC=C2N(Cc2ccco2)C1=O	none (no result: OX1R antag-1, GPR7 antag, OX1R antag-2, CHO parental Ca)
O=C(NCCS(=O)(=O)NCCc1ccccc1)c1ccc2c(c1)OCO2	none (no result: GPR7 antag, TAAR1 agonist, TAAR1 antag) | Ga16 nonsel ag inactive | Ga16 antag count inactive
COC(=O)C1=C(C)N(Cc2cccc(C(F)(F)F)c2)C(=NCc2ccc3c(c2)OCO3)NC1c1ccc(F)cc1 (configuration not stated)	TAAR1 agonist 47.5, TAAR1 antag 49.7 (no result: OX1R antag-1, GPR7 antag, OX1R antag-2, CHO parental Ca) | TAAR1 ag conf inactive | Ga16 nonsel ag 15.2 | TAAR1 desens inactive | Ga16 antag count 35.9
O=C(NCc1cccs1)C1CC(c2ccc(Cl)c(Cl)c2)=NO1 (configuration not stated)	none
Cc1ccc(S(=O)(=O)N2[C@H](CC(=O)OCc3ccccc3)OC[C@@H]2C)cc1	none (no result: OX1R antag-1, GPR7 antag, OX1R antag-2, CHO parental Ca)
C=CCN=C1NC(c2ccc(Cl)cc2)C(C(=O)OC)=C(C)N1Cc1cccc(C(F)(F)F)c1 (configuration not stated)	TAAR1 agonist 65.1, TAAR1 antag 74.9 (no result: OX1R antag-1, GPR7 antag, OX1R antag-2, CHO parental Ca) | TAAR1 ag conf 76.2 | Ga16 nonsel ag 46.5 | TAAR1 desens 89.3 | Ga16 antag count 71.5
Cc1nn(-c2ccccc2)c(C)c1/C=N/n1c(-c2ccncc2)n[nH]c1=S	TAAR1 agonist 46.8 | TAAR1 ag conf 92.9 | Ga16 nonsel ag 17.6 | TAAR1 desens inactive | Ga16 antag count inactive
COc1ccc(CC(=O)O/N=C(\N)Cc2cccc3ccccc23)cc1OC	TAAR1 agonist 42 | TAAR1 ag conf 65 | Ga16 nonsel ag inactive | TAAR1 desens inactive | Ga16 antag count inactive
O=C(OCCN1C(=O)c2cccc3c(N4CCOCC4)ccc(c23)C1=O)c1cc(Cl)cc(Cl)c1	none (no result: OX1R antag-1, OX1R antag-2, TAAR1 agonist, TAAR1 antag, CHO parental Ca)
CCCNC(=O)Nc1nc2ccccc2s1	none
Cc1cc(C(F)F)n2ncc(C(=O)NCCc3ccccc3Cl)c2n1	TAAR1 agonist 68 | TAAR1 ag conf 69 | Ga16 nonsel ag inactive | TAAR1 desens inactive | Ga16 antag count inactive
Cc1cc(C(=O)NC2CCCc3c2cnn3-c2cccc(C)c2C)no1 (configuration not stated)	none
CCOC(=O)Cc1nnc(NC(=O)CSc2ccc(C)cc2)s1	TAAR1 agonist 69 | TAAR1 ag conf 58 | Ga16 nonsel ag 27 | TAAR1 desens inactive | Ga16 antag count inactive
O=C(O)c1ccccc1/C=N/Nc1ccc(S(=O)(=O)N2CCOCC2)cc1[N+](=O)[O-]	none
Nc1c(NCCC2=CCCCC2)c(=O)[nH]c(=O)n1Cc1ccccc1	TAAR1 agonist 55.5 | TAAR1 ag conf 67.9 | Ga16 nonsel ag inactive | TAAR1 desens inactive | Ga16 antag count inactive
CCC(=O)Nc1ccc(N2CCN(C(=O)c3cccs3)CC2)cc1	none
COc1ccc(C=CC(=O)c2c(N)n(C)c(=O)n(C)c2=O)cc1	none (no result: OX1R antag-1, GPR7 antag, OX1R antag-2, CHO parental Ca)
COc1ccccc1Oc1ncnc2sccc12	none
O=c1oc2c(O)cccc2cc1-c1nc2ccccc2[nH]1	TAAR1 agonist 83 (no result: OX1R antag-1, OX1R antag-2, CHO parental Ca) | TAAR1 ag conf 93 | Ga16 nonsel ag 90 | TAAR1 desens inactive | Ga16 antag count 29
COc1ccc(CCN2C(=O)c3ccccc3C2c2nnnn2-c2c(C)cccc2C)cc1OC (configuration not stated)	none (no result: OX1R antag-1, GPR7 antag, OX1R antag-2, CHO parental Ca)
CN(CCOc1ccc(-c2ccn(S(=O)(=O)c3c(Cl)cccc3Cl)n2)cc1)c1ccccn1	none
CCN1CCc2c(C#N)c(N3CCOCC3)nc(NCc3ccccc3)c2C1	none (no result: OX1R antag-1, OX1R antag-2, CHO parental Ca)
Cc1nc2c(C(=O)NCCc3ccccc3Cl)c[nH]n2c(=O)c1Cl	TAAR1 agonist 84, TAAR1 antag 61 | TAAR1 ag conf 80 | Ga16 nonsel ag 14 | TAAR1 desens 83 | Ga16 antag count inactive
CCOc1cccc(-c2c(C(=O)N/N=C(\C)c3cccs3)nnn2-c2nonc2N)c1	TAAR1 agonist 132, TAAR1 antag 88 | TAAR1 ag conf 134 | Ga16 nonsel ag 98 | TAAR1 desens 97 | Ga16 antag count 70
CN(CC(=O)Nc1ccccc1Cl)C(=O)CCNC(=O)Nc1ccccc1	none (no result: GPR7 antag, TAAR1 agonist, TAAR1 antag) | Ga16 nonsel ag inactive | Ga16 antag count inactive
N/C(Cc1cccc2ccccc12)=N\OC(=O)Cc1cccs1	TAAR1 agonist 61 | TAAR1 ag conf 74 | Ga16 nonsel ag inactive | TAAR1 desens inactive | Ga16 antag count inactive
CCN(CC)CCNC(=O)c1ccc(NC(=O)c2cccc(S(=O)(=O)N3CCc4ccccc43)c2)cc1	TAAR1 agonist 60.3 (no result: OX1R antag-1, GPR7 antag, OX1R antag-2, CHO parental Ca) | TAAR1 ag conf 59.5 | Ga16 nonsel ag inactive | TAAR1 desens inactive | Ga16 antag count inactive
CCNC(=O)C1(C)CCN(C(=O)c2ccccc2F)C1 (configuration not stated)	none (no result: OX1R antag-1, GPR7 antag, OX1R antag-2, CHO parental Ca)
CCOC(=O)Cn1c(COc2ccccc2OC)[n+](C)c2ccccc21	none (no result: GPR7 antag)
O=C(NCCc1ccccc1)c1ccc(Br)o1	TAAR1 agonist 67 | TAAR1 ag conf 77 | Ga16 nonsel ag inactive | TAAR1 desens inactive | Ga16 antag count inactive
CSc1nc(N)nc2c1ncn2CC(=O)N[C@H](CO)Cc1c[nH]c2ccccc12	none (no result: GPR7 antag)
COC(=O)c1ccc(CNC(=O)COC(=O)c2cc(Cl)ccc2O)cc1	TAAR1 agonist 62.1, TAAR1 antag 70.2 (no result: GPR7 antag) | TAAR1 ag conf inactive | Ga16 nonsel ag inactive | TAAR1 desens inactive | Ga16 antag count inactive
COC(=O)C1=C(C)N(Cc2cccc(C(F)(F)F)c2)C(=NCc2ccc3c(c2)OCO3)NC1c1cccc(C(F)(F)F)c1 (configuration not stated)	TAAR1 agonist 39.5 (no result: OX1R antag-1, GPR7 antag, OX1R antag-2, CHO parental Ca) | TAAR1 ag conf inactive | Ga16 nonsel ag 13.3 | TAAR1 desens inactive | Ga16 antag count 32.8
CC(=O)Nc1ccc(NC(=O)c2ccc(-c3ccccc3Cl)o2)cc1	TAAR1 agonist 58, TAAR1 antag 54 (no result: OX1R antag-1, GPR7 antag, OX1R antag-2, CHO parental Ca) | TAAR1 ag conf 40 | Ga16 nonsel ag 43 | TAAR1 desens 57 | Ga16 antag count 38
CCOc1cccc(C(=O)Nc2cccc(-c3nnc(-c4ccccc4)o3)c2)c1	none
Cc1ccc(Cl)c2sc(NC(=O)C3=COCCO3)nc12	TAAR1 agonist 61 | TAAR1 ag conf inactive | Ga16 nonsel ag 20 | TAAR1 desens inactive | Ga16 antag count inactive
N#CC1C(=O)NC(=O)C(C#N)C12CCCc1sccc12 (configuration not stated)	none (no result: OX1R antag-1, GPR7 antag, OX1R antag-2, CHO parental Ca)

From PubChem
